Hits are enriched below; roughly 3.5% of the tested compounds scored in any of these assays.
MrgX1 antagonist = antagonists of human MrgX1 receptor, primary screen, HEK293 cells, Fluo-4 calcium flux; B-score at 10 µM; actives 1.3% (n = 310,000); BAM8-22 antagonism; stronger effect = lower value; AID 588676, 2011;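 active = calcium-response B-score plate-corrected more than 3 library SD below zero, starting fluorescence within 5 deviations, no agonist response on first addition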;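 note: peak minus trough fluorescence over baseline after final BAM8-22 challenge near maximal dose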
MrgX1 PAM = positive allosteric modulators of MrgX1, primary screen, HEK293 cells, Fluo-4 calcium flux | Mas-related G-protein coupled receptor member X1 (Homo sapiens), Q96LB2 | FDSS; stronger effect = higher value | B-score at 10 µM | actives 0.63% (n = 310,000) | AID 588675, 2011;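 active = plate-corrected calcium response at least 3 library SD above typical, normal starting fluorescence, not activating the receptor alone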;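 note: compound read alongside a low EC10 to EC30 dose of BAM8-22 agonist; peak minus trough fluorescence over baseline measured at the second addition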
RGS4 block = RGS4 inhibitors, primary screen, cell-based, HEK293 M3R inducible RGS4, calcium flux. Regulator of G-protein signaling 4 (Homo sapiens), P49798. Fluo-4 calcium flux; stronger effect = higher value; triggered by carbachol at its EC20. B-score at 10 µM. actives 0.45% (n = 310,000);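 active = B-score, a plate-corrected calcium signal, over three deviations above library mean, with baseline fluorescence within five deviations of library mean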;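 note: RGS4 expression induced by doxycycline in cells with stable M3 receptor; B-score is computed from the integrated fluorescence ratio over baseline after carbachol; higher B-score means a larger calcium signal and so more RGS4 inhibition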
Target sequence (P49798 whole entry, looked up): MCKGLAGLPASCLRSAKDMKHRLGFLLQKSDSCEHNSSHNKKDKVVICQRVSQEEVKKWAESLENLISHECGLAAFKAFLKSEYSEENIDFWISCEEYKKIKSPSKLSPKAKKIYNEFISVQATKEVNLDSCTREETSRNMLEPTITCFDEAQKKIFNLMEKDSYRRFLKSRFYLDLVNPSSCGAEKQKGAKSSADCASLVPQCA
MrgX1 agonist = agonists of human MrgX1 receptor, primary screen, HEK293 cells, Fluo-4 calcium flux; Mas-related G-protein coupled receptor member X1 (Homo sapiens), Q96LB2; Fluo-4 calcium fluorescence, agonist mode; stronger effect = higher value; B-score at 10 µM; actives 0.44% (n = 310,000);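 active = calcium response B-score plate-corrected fluorescence ratio at least 3 library SD, with starting fluorescence B-score inside 5 SD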
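Assay system: MrgX1-expressing HEK293 cells / Amount: fifteen thousand cells per well / Doses: test compound in the initial addition of three / Timing: cells plated overnight, dye loaded 0.5 h 37 °C, 0.5 h room temperature / Technique: kinetic calcium dye fluorescence, Fluo-4 NW / Control set: positive and negative controls per plate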
RGS4 act = RGS4 potentiators or activators, primary screen, cell-based, HEK293 M3R inducible RGS4, calcium flux; B-score at 10 µM; carbachol calcium flux Fluo4; stronger effect = lower value; actives 0.92% (n = 310,000);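 active = B-score of the integrated calcium signal more than 4 SD below the library mean, with starting fluorescence not abnormally high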;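 note: negative B-score means reduced calcium response which marks RGS4 activation or potentiation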
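Assay system: Inducible-RGS4 HEK293 cells carrying M3 receptor | Schedule: Compound preincubation 20 min at room temperature before agonist | Signal: Kinetic calcium fluorescence imaging with Fluo4-AM dye, 2 µM | Read-out basis: B score from integrated fluorescence ratio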
RGS4 inh valid = enhanced carbachol calcium response, M3R/RGS4 cells, RGS4 inhibitor project, cell-based, validation screen, HEK293 M3R/RGS4, calcium flux; shares compounds with RGS4 block; carbachol calcium Fluo-4 fluorescence; carbachol added at its EC20; 0 = buffer wells, 100 = carbachol control; calcium response, % at 10 µM; actives 65% (n = 1,700); AID 492999, 2010;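 active = duplicate-averaged calcium response above the buffer-only control mean plus 5 SD of those controls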;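 note: integrated fluorescence ratio F max minus min over baseline F0; higher response in RGS4-induced cells means RGS4 inhibition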
RGS4 uninduced = carbachol calcium response in non-induced M3R cells, confirmation, counter-screen for RGS4 inhibitor project, cell-based, HEK293 M3R. shares compounds with RGS4 block. carbachol calcium Fluo-4; submaximal (EC20) carbachol stimulus; buffer wells 0%, carbachol control wells 100%. activity (percent), % at 10 µM. actives 20% (n = 1,900). AID 493000, 2010; call rule not given here;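 note: RGS4 induction absent so cells express M3R without RGS4; higher means more calcium signal and flags a non-specific hit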
RGS4 inh ctr2 = second RGS4 inhibitor counter-screen in uninduced cells lacking carbachol; shares compounds with RGS4 block; HEK293 M3R/RGS4 non-induced, Fluo-4 calcium, no carbachol; normalised: buffer wells 0%, carbachol wells 100%; calcium response (agonist-mode artifact), % at 10 µM; actives 22% (n = 1,900); AID 493001;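 active = duplicate-averaged calcium rise in uninduced cells above buffer wells' mean plus 5 SD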
Starred values were filed as active, the others as inactive.

Screening CCC(=O)N1CC2(CC(c3cccc(NC(=O)COc4ccc(Cl)cc4)c3)=NO2)C[C@@H]1C(N)=O (stereo partly drawn) returned RGS4 block inactive and RGS4 act inactive.
Screening CC(=O)[C@H]1CC[C@H]2[C@@H]3CCC4=CC(=O)CC[C@]4(C)[C@H]3[C@H](O)C[C@]12C returned MrgX1 antagonist inactive, MrgX1 PAM inactive, RGS4 block inactive, MrgX1 agonist inactive and RGS4 act inactive.
CCOC(=O)/C(=C\c1cn(C)c2ccccc12)[N+](=O)[O-] was read as MrgX1 antagonist -4.6*, MrgX1 PAM inactive, RGS4 block 5.8*, MrgX1 agonist inactive, RGS4 act inactive, RGS4 inh valid 34%*, RGS4 uninduced inactive and RGS4 inh ctr2 20%*.
Cc1cccc(NC2=NCC(=O)N2Cc2ccccc2)c1 was read as MrgX1 antagonist inactive, MrgX1 PAM inactive, RGS4 block inactive, MrgX1 agonist inactive, RGS4 act inactive, RGS4 uninduced 32%* and RGS4 inh ctr2 inactive.
Screening C#CCOc1ccc(/C=C2/C(=O)N(c3cccc(C(=O)O)c3)N=C2C)cc1OC returned MrgX1 antagonist inactive, MrgX1 PAM inactive, RGS4 block 6*, MrgX1 agonist inactive, RGS4 act inactive, RGS4 inh valid 5.0%*, RGS4 uninduced inactive and RGS4 inh ctr2 inactive.
CCOC(=O)C1CCN(Cc2cc(=O)oc3cc(C)ccc23)CC1 was read as MrgX1 antagonist inactive, MrgX1 PAM inactive, RGS4 block 5.5*, MrgX1 agonist inactive, RGS4 act inactive, RGS4 inh valid inactive, RGS4 uninduced inactive and RGS4 inh ctr2 inactive.
OCC1OC(n2cnc3c(NC4CCCCC4)ncnc32)C(O)C1O (stereo not drawn) was read as MrgX1 antagonist inactive, MrgX1 PAM inactive, RGS4 block inactive, MrgX1 agonist inactive, RGS4 act inactive, RGS4 uninduced 48%* and RGS4 inh ctr2 inactive.
`Clc1ccsc1-c1ccc2ccccc2n1` gave MrgX1 antagonist inactive, MrgX1 PAM inactive, RGS4 block inactive, MrgX1 agonist inactive and RGS4 act inactive.
COCC1=C(C(=O)OC)C(c2cccs2)n2ncnc2N1 (stereo not drawn) was read as MrgX1 antagonist inactive, MrgX1 PAM inactive, RGS4 block inactive, MrgX1 agonist inactive and RGS4 act inactive.
Screening C/C(=N\Nc1ccc(C(=O)O)cc1)c1ccc(Br)cc1 returned MrgX1 antagonist inactive, MrgX1 PAM inactive, RGS4 block 4.7*, MrgX1 agonist inactive, RGS4 act inactive, RGS4 inh valid 20%*, RGS4 uninduced 35%* and RGS4 inh ctr2 inactive.
`Cc1ccc(-c2[nH]nc(N)c2N=Nc2ccccc2C)cc1` gave MrgX1 antagonist inactive, MrgX1 PAM inactive, RGS4 block 10*, MrgX1 agonist inactive, RGS4 act inactive, RGS4 inh valid inactive, RGS4 uninduced inactive and RGS4 inh ctr2 inactive.
`COc1ccc(NS(=O)(=O)c2cn(C)cn2)cc1` gave MrgX1 antagonist inactive, MrgX1 PAM inactive, RGS4 block inactive, MrgX1 agonist inactive and RGS4 act inactive.
